Experiments:
[1] = test system: LS 174T colorectal adenocarcinoma cells; experiment: Clonogenic survival and cell-retained 125I; format: cell-based, human; settings: 4 h, 185 kBq/mL
Summary of the method: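 LS 174T cells (2×10⁶ per T75) attached ~18 h, then exposed 4 h at 37°C to radiolabeled compound (185 kBq) or to nonradioactive medium for controls. Cells were washed, trypsinized and counted for viability. 1 mL of a 1×10⁶ cells/mL suspension was gamma-counted for cell-associated ¹²⁵I. Cells were plated in duplicate T25 flasks at 1,000, 500 and 100 cells/flask. Methanol-fixed colonies were scored after three weeks. Surviving fraction is treated/control colonies.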

[2] = Chemical hydrolysis of cycloSal phosphate triesters in phosphate buffer; format: physicochemical; settings: phosphate buffer 50 mM, pH 7.3, 37°C, ~15% acetonitrile
OVCAR-3 cells [3] = experiment: Subcellular distribution of 125I-labeled reagents; format: cell-based, human; settings: for ^125I in cytoplasm, 24 hours / ^125I in nucleus, 24 hours: 1 h incubation then 24 h in fresh nonradioactive medium; for ^125I in cytoplasm, 1 hour / ^125I in nucleus, 1 hour: 1 h incubation, 55.5 kBq/mL
Summary of the method: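 OVCAR-3 cells were kept in RPMI-1640 with insulin, 2 mM L-glutamine and 20% FBS and expanded as intraperitoneal xenografts in athymic nude mice. Cells in six T150 flasks attached overnight, then were exposed 1 h to ¹²⁵I compound (55.5 kBq/mL). Three flasks were processed immediately and three after 24 h in fresh medium. Cells were trypsinized, counted, fractionated into nuclear/cytoplasmic compartments and gamma-counted.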

OVCAR-3 cells [4] = experiment: Uptake kinetics; format: cell-based, human
Summary of the method: (§1)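 Cells were plated at 2×10⁵/well in 6-well plates in 3 mL growth medium: OVCAR-3 in RPMI-1640 with 20% FBS, LS 174T in EMEM with 10% FBS. After 24 h, radiolabeled compound (~13.6–46.9 kBq/mL) was added at staggered times, up to 360 min, in triplicate. Medium was gamma-counted for radioactive concentration. Cells were washed twice with ice-cold PBS, trypsinized and gamma-counted for cell-associated activity.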

LS 174T cells = experiment: Uptake kinetics; format: cell-based, human; settings: after 6 h
[5] = test system: LS 174T and OVCAR-3 cancer cell lines; experiment: Uptake kinetics, cell-associated activity after 3 h; format: cell-based, human; settings: after 3 h incubation
Summary of the method: as §1

human BChE = human BChE (Homo sapiens, UniProt P06276); experiment: Gel electrophoresis/autoradiography of radioactive compounds with BChE; format: binding; settings: BChE 0.02 U or increasing activities, 30 min
Summary of the method: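 Radioactive compounds with human BChE were run on native and nonreducing SDS-PAGE gels at constant 150 V or 190 V for 1 h. Gels were exposed to autoradiography film at −80°C for 1–48 h, depending on applied radioactivity. Native gels were stained for BChE activity with 1 mM butyrylthiocholine iodide as substrate (Karnovsky–Roots method).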

[6] = Solubility in aqueous media; settings: aqueous media / water

human BChE, sequence (P06276 29-602): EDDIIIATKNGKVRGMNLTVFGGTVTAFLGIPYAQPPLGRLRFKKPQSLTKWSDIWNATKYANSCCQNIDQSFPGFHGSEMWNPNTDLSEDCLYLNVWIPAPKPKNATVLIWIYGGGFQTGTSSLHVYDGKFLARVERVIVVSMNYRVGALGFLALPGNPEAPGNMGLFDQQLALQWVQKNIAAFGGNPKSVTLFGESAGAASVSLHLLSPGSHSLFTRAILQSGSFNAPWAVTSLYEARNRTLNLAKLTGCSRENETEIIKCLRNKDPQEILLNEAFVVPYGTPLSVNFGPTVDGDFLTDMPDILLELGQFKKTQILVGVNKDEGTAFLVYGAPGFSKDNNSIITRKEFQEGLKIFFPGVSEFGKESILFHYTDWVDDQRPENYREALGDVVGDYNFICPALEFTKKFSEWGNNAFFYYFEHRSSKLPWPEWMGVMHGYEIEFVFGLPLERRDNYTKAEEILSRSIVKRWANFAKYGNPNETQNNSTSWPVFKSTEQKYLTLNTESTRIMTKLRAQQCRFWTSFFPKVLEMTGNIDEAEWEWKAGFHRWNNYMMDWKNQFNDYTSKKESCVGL

## Cc1cccc2c1OP(=O)(OC[C@H]1O[C@@H](n3cc([125I])c(=O)[nH]c3=O)C[C@@H]1O)OC2 (stereo partly drawn) [7b-fast, 5-[^125I]-Iodo-5′-O-cyclo(3-methylSaligenyl)-2′-deoxyuridine Monophosphate]
[1]
  125I retained per cell: 0.196 (0.06) mBq ^125I/cell
[2]
  k (rate of hydrolysis): 0.000544 min⁻¹

## Cc1cccc2c1OP(=O)(OC[C@H]1O[C@@H](n3cc([125I])c(=O)[nH]c3=O)C[C@@H]1O)OC2 (stereo partly drawn) [7b-slow, 5-[^125I]-Iodo-5′-O-cyclo(3-methylSaligenyl)-2′-deoxyuridine Monophosphate]
OVCAR-3 cells [3]
  ^125I in cytoplasm, 24 hours: 1.8 (0.6) cpm/10^3 cells (std dev)
  ^125I in nucleus, 24 hours: 29.3 (7.0) cpm/10^3 cells (std dev)
  ^125I in cytoplasm, 1 hour: 13.0 (1.3) cpm/10^3 cells (std dev)
  ^125I in nucleus, 1 hour: 5.4 (0.4) cpm/10^3 cells (std dev)
OVCAR-3 cells [4]
  cell-associated radioactivity, OVCAR-3 compared to LS 174T: 1.7 ×
OVCAR-3 cells [4]; OVCAR-3, after 6 h
  ratio of slow to fast uptake: 3.5
LS 174T cells
  ratio of slow to fast uptake: 3.0
[1]
  125I retained per cell: 0.566 (0.333) mBq ^125I/cell
  surviving fraction: 0.63 (0.22) mBq
[2]
  k (rate of hydrolysis): 0.000463 min⁻¹

## CC(C)(C)c1cc(C(C)(C)C)c2c(c1F)COP(=O)(OC[C@H]1O[C@@H](n3cc(I)c(=O)[nH]c3=O)C[C@@H]1O)O2 (stereo partly drawn) [8-fast, 5-Iodo-5′-O-[cyclo-3,5-di-(tert-butyl)-6-fluoroSaligenyl]-2′-deoxyuridine Monophosphate]
[2]
  k (rate of hydrolysis): 0.000241 min⁻¹

## CC(C)(C)c1cc(C(C)(C)C)c2c(c1F)COP(=O)(OC[C@H]1O[C@@H](n3cc(I)c(=O)[nH]c3=O)C[C@@H]1O)O2 (stereo partly drawn) [8-slow, 5-Iodo-5′-O-[cyclo-3,5-di-(tert-butyl)-6-fluoroSaligenyl]-2′-deoxyuridine Monophosphate]
[2]
  k (rate of hydrolysis): 0.000188 min⁻¹

## CC(C)(C)c1cc(C(C)(C)C)c2c(c1F)COP(=O)(OC[C@H]1O[C@@H](n3cc([125I])c(=O)[nH]c3=O)C[C@@H]1O)O2 (stereo partly drawn) [8b-fast, 5-[^125I]-Iodo-5′-O-[cyclo-3,5-di-(tert-butyl)-6-fluoroSaligenyl]-2′-deoxyuridine Monophosphate]
[5]
  cell associated activity relative to the corresponding 6b diastereomer: > 110 ×
  cell associated activity relative to the corresponding 7b diastereomer: > 20 ×

## CC(C)(C)c1cc(C(C)(C)C)c2c(c1F)COP(=O)(OC[C@H]1O[C@@H](n3cc([125I])c(=O)[nH]c3=O)C[C@@H]1O)O2 (stereo partly drawn) [8b-slow, 5-[^125I]-Iodo-5′-O-[cyclo-3,5-di-(tert-butyl)-6-fluoroSaligenyl]-2′-deoxyuridine Monophosphate]
Human BChE
  binding to BChE on gel autoradiograph: BChE activity-dependent binding
OVCAR-3 cells [3]
  ^125I in cytoplasm, 24 hours: 2.8 (0.7) cpm/10^3 cells (std dev)
  ^125I in nucleus, 24 hours: 91.6 (5.7) cpm/10^3 cells (std dev)
  ^125I in cytoplasm, 1 hour: 87.3 (7.5) cpm/10^3 cells (std dev)
  ^125I in nucleus, 1 hour: 7.8 (0.6) cpm/10^3 cells (std dev)
[5]
  cell associated activity relative to the corresponding 6b diastereomer: ~ 180 ×
  cell associated activity relative to the corresponding 7b diastereomer: 35 ×

## O=c1[nH]c(=O)n([C@H]2C[C@H](OP3(=O)OCc4ccccc4O3)[C@@H](CO)O2)cc1I (stereo partly drawn) [12-fast, 5-Iodo-3′-O-cycloSaligenyl-2′-deoxyuridine Monophosphate]
[2]
  k (rate of hydrolysis): 0.00205 min⁻¹

## O=c1[nH]c(=O)n([C@H]2C[C@H](OP3(=O)OCc4ccccc4O3)[C@@H](CO)O2)cc1I (stereo partly drawn) [12-slow, 5-Iodo-3′-O-cycloSaligenyl-2′-deoxyuridine Monophosphate]
[2]
  k (rate of hydrolysis): 0.00164 min⁻¹

## Cc1cccc2c1OP(=O)(O[C@H]1C[C@H](n3cc(I)c(=O)[nH]c3=O)O[C@@H]1CO)OC2 (stereo partly drawn) [13-fast, 5 - Iodo-3′-O-cyclo(3-methylSaligenyl)-2′-deoxyuridine Monophosphate]
[2]
  k (rate of hydrolysis): 0.000946 min⁻¹

## Cc1cccc2c1OP(=O)(O[C@H]1C[C@H](n3cc(I)c(=O)[nH]c3=O)O[C@@H]1CO)OC2 (stereo partly drawn) [13-slow, 5 - Iodo-3′-O-cyclo(3-methylSaligenyl)-2′-deoxyuridine Monophosphate]
[2]
  k (rate of hydrolysis): 0.000813 min⁻¹

## CC(C)(C)c1cc(C(C)(C)C)c2c(c1F)COP(=O)(O[C@H]1C[C@H](n3cc(I)c(=O)[nH]c3=O)O[C@@H]1CO)O2 (stereo partly drawn) [14-fast, 5-Iodo-3′-O-[cyclo-3,5-di-(tert-butyl)-6-fluoroSaligenyl]-2′-deoxyuridine Monophosphate]
[2]
  k (rate of hydrolysis): 0.000766 min⁻¹

## CC(C)(C)c1cc(C(C)(C)C)c2c(c1F)COP(=O)(O[C@H]1C[C@H](n3cc(I)c(=O)[nH]c3=O)O[C@@H]1CO)O2 (stereo partly drawn) [14-slow, 5-Iodo-3′-O-[cyclo-3,5-di-(tert-butyl)-6-fluoroSaligenyl]-2′-deoxyuridine Monophosphate]
[2]
  k (rate of hydrolysis): 0.000667 min⁻¹

## CC(C)(C)c1cc(C(C)(C)C)c2c(c1F)COP(=O)(OC[C@H]1O[C@@H](n3cc(I)c(=O)[nH]c3=O)C[C@@H]1F)O2 (stereo partly drawn) [24-fast, 5-Iodo-5′-O-[cyclo-3,5-Di-(tert-butyl)-6-fluoroSaligenyl]-3′-fluoro-2′,3′-dideoxyuridine Monophosphate]
[2]
  k (rate of hydrolysis): 0.000292 min⁻¹

## CC(C)(C)c1cc(C(C)(C)C)c2c(c1F)COP(=O)(OC[C@H]1O[C@@H](n3cc(I)c(=O)[nH]c3=O)C[C@@H]1F)O2 (stereo partly drawn) [24-slow, 5-Iodo-5′-O-[cyclo-3,5-Di-(tert-butyl)-6-fluoroSaligenyl]-3′-fluoro-2′,3′-dideoxyuridine Monophosphate]
[2]
  k (rate of hydrolysis): 0.000222 min⁻¹

## CC(C)(C)c1cc(C(C)(C)C)c2c(c1F)COP(=O)(OC[C@H]1O[C@@H](n3cc([125I])c(=O)[nH]c3=O)C[C@@H]1F)O2 (stereo partly drawn) [24b, 5-[^125I]-Iodo-5′-O-[cyclo-3,5-Di-(tert-butyl)-6-fluoroSaligenyl]-3′-fluoro-2′,3′-dideoxyuridine]
[6]
  solubility: low solubility

## CC(C)(C)c1cc(C(C)(C)C)c2c(c1F)COP(=O)(OC[C@H]1O[C@@H](n3cc([125I])c(=O)[nH]c3=O)C[C@@H]1F)O2 (stereo partly drawn) [24b-fast, 5-[^125I]-Iodo-5′-O-[cyclo-3,5-Di-(tert-butyl)-6-fluoroSaligenyl]-3′-fluoro-2′,3′-dideoxyuridine]
[2]
  k (rate of hydrolysis): 0.000301 min⁻¹

## CC(C)(C)c1cc(C(C)(C)C)c2c(c1F)COP(=O)(OC[C@H]1O[C@@H](n3cc(I)c(=O)[nH]c3=O)C[C@@H]1O)O2 (stereo partly drawn) [compound 8, 5-Iodo-5′-O-[cyclo-3,5-di-(tert-butyl)-6-fluoroSaligenyl]-2′-deoxyuridine Monophosphate]
[6]
  solubility: lower water solubility

## CC(C)(C)c1cc(C(C)(C)C)c2c(c1F)COP(=O)(O[C@H]1C[C@H](n3cc(I)c(=O)[nH]c3=O)O[C@@H]1CO)O2 (stereo partly drawn) [compound 14, 5-Iodo-3′-O-[cyclo-3,5-di-(tert-butyl)-6-fluoroSaligenyl]-2′-deoxyuridine Monophosphate]
[6]
  solubility: lower water solubility

## CC(C)(C)c1cc(C(C)(C)C)c2c(c1F)COP(=O)(OC[C@H]1O[C@@H](n3cc(I)c(=O)[nH]c3=O)C[C@@H]1F)O2 (stereo partly drawn) [compound 24, 5-Iodo-5′-O-[cyclo-3,5-Di-(tert-butyl)-6-fluoroSaligenyl]-3′-fluoro-2′,3′-dideoxyuridine Monophosphate]
[6]
  solubility: lower water solubility
